{
  "source": "ChEMBL document CHEMBL3217692",
  "about": "“Synthesis and cytotoxicity evaluation of novel pyrido[3,4-d]pyrimidine derivatives as potential anticancer agents” (2012)",
  "tested_on": "SF-539",
  "experiment": "Cytotoxicity against human SF539 cells assessed as cell growth at 10 uM after 48 hrs by sulforhodamine B assay relative to control",
  "type": "functional",
  "conditions": "SF-539, 48 h, read-out: Activity",
  "method_in_brief": "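Adherent cells were grown in RPMI 1640 with 5% FBS and 2 mM L-glutamine, seeded at 5000–40 000 cells/well by doubling time, and held 24 h at 37 °C, 5% CO2 before drug. Time-zero plates were TCA-fixed. Compound in DMSO, single dose 10 μM, 48 h. Cells were fixed with cold TCA (final 10%, 60 min, 4 °C) and stained with 0.4% SRB. Bound dye was dissolved in 10 mM Tris base and read at 515 nm. Percent growth was derived from time-zero, control and treated absorbances.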",
  "data": [
    {"smiles": "COc1nccc2c(-c3cccc(F)c3)nc(N)nc12", "values": [
      {"measurement": "growth at 10 µM", "result": 97.2, "unit": "%"}
    ]}
  ]
}
